15 molecules from ChEMBL document CHEMBL1938329, “The discovery of potent, selective, and orally active pyrazoloquinolines as PDE10A inhibitors for the treatment of Schizophrenia” (Bioorg Med Chem Lett, 2012) can be followed below.

By Ki is commonly meant the equilibrium dissociation constant of an inhibitor or competing ligand from its target. The term AUC(0-t) denotes exposure summed from dosing to a finite time, without extrapolation to infinity. Usually ED50 stands for the midpoint of the dose-response relation. The efflux ratio is a quotient of directional permeabilities that is used to spot active efflux. By AUC is commonly meant concentration integrated over time.

Calls of active or inactive are those of the source. No cut-off for these calls is given here.

The target of series [1] is cAMP and cAMP-inhibited cGMP 3',5'-cyclic phosphodiesterase 10A (Homo sapiens, UniProt Q9Y233). Description: Inhibition of recombinant human PDE10A using [3H]cAMP as substrate by scintillation proximity assay. Summed up: (§1)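 Scintillation proximity assay with [³H]cAMP as substrate, measuring hydrolysis of cAMP to AMP by recombinant human PDEs 1–11. Ki values are means of at least two experiments.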
Sequence of cAMP and cAMP-inhibited cGMP 3',5'-cyclic phosphodiesterase 10A (Q9Y233 whole entry): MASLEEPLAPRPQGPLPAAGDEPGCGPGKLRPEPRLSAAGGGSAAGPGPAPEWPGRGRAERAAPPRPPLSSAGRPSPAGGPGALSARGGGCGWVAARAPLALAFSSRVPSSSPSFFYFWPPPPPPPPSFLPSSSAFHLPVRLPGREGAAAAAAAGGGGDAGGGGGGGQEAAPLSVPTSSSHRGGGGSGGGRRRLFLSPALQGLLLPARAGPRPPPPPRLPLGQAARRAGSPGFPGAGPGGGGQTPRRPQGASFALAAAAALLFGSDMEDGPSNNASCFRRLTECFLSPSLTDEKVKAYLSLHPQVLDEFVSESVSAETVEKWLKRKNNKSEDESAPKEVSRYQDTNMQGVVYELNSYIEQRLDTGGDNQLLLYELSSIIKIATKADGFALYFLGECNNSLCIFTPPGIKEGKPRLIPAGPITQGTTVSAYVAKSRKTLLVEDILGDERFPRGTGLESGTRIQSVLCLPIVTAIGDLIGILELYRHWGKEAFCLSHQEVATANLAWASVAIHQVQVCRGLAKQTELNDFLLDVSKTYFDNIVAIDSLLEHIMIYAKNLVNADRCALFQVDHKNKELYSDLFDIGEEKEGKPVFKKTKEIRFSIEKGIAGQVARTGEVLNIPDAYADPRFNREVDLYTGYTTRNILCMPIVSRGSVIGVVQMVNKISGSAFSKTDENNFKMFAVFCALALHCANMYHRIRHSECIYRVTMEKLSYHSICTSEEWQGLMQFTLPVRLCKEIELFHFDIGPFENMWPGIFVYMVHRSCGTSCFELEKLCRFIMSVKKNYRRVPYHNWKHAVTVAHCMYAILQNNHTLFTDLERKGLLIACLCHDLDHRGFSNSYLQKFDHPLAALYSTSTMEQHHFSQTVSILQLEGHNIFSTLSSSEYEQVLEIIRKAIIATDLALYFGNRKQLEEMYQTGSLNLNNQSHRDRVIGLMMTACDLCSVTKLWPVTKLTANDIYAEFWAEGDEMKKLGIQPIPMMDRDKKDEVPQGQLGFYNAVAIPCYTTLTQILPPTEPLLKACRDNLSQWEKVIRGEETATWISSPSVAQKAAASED
A general note: In a scintillation proximity assay essentially only radioactivity close to the scintillant gives light.

Series [2] is described as follows: AUC (0 to 6 hrs) in rat at 10 mg/kg, po. Set-up: time < 6 hr, dose 10 mg/kg, route oral. The class given is ADME, organism-based. To be noted: plasma. Summed up:
(§2)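 Rat cassette-accelerated rapid screen, 10 mg/kg oral. Plasma exposure measured over 0–6 h. Brain drug concentration taken at 6 h. Brain/plasma ratio is brain over plasma drug concentration at 6 h.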

Series [3] is filed under the species Homo sapiens. Kind of series: Selectivity ratio of Ki for recombinant human PDE3 to Ki for recombinant human PDE10A. The essentials:
(§3)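 Recombinant human PDE enzymes (PDE1–11) were tested in a scintillation proximity assay with [³H]cAMP as substrate, measuring hydrolysis of cAMP to AMP. Ki values are means of at least two experiments. The ratio is the Ki for each off-target PDE divided by the PDE10A Ki.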

Series [4] is filed under the species Homo sapiens. Description: Selectivity ratio of Ki for recombinant human PDE1 to Ki for recombinant human PDE10A. Summed up:
as §3

For series [5], the species on record is Homo sapiens. Description: Selectivity ratio of Ki for recombinant human PDE5A to Ki for recombinant human PDE10A. Summed up: as §3
The species entered for series [6] is Homo sapiens. Kind of series: Selectivity ratio of Ki for recombinant human PDE9 to Ki for recombinant human PDE10A. Summed up: as §3
The species entered for series [7] is Homo sapiens. Kind of series: Selectivity ratio of Ki for recombinant human PDE4 to Ki for recombinant human PDE10A. The essentials:
as §3

The test system of series [8] is Rattus norvegicus. Description: Antipsychotic activity in CD rat assessed as inhibition of MK-801-induced hyperactivity at 30 mg/kg, po relative to control. The class given is functional, organism-based. Also on record: dose 30 mg/kg. The essentials:
(§4)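 Male CD rats habituated to locomotor activity chambers 24 h before testing. On test day, MK-801 (0.3 mg/kg, sc) co-administered with PDE10 inhibitor (po), then rats placed in apparatus. Inhibition expressed as percent of activity in inhibitor + MK-801 group relative to vehicle + MK-801 group.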

Series [9] is filed under the species Homo sapiens. Description: Selectivity ratio of Ki for recombinant human PDE8 to Ki for recombinant human PDE10A. Summed up:
as §3

The species named for series [10] is Homo sapiens. Description: Selectivity ratio of Ki for recombinant human PDE6 to Ki for recombinant human PDE10A. The essentials:
as §3

For series [11], the species on record is Homo sapiens. Kind of series: Selectivity ratio of Ki for recombinant human PDE2 to Ki for recombinant human PDE10A. The essentials: as §3
The species named for series [12] is Homo sapiens. Kind of series: Selectivity ratio of Ki for recombinant human PDE7 to Ki for recombinant human PDE10A. The essentials:
as §3

Series [13] in a line: Ratio of drug level in brain to plasma in rat at 10 mg/kg, po at 6 hrs. It is filed as ADME, organism-based. Also on record: dose 10 mg/kg, route oral. To be noted: read-out: BPR. Summed up:
as §2

For series [14], the species on record is Homo sapiens. Kind of series: Selectivity ratio of Ki for recombinant human PDE11 to Ki for recombinant human PDE10A. Summed up: as §3
The target of another series is Phosphodiesterase 6. Kind of series: Inhibition of recombinant human PDE6 using [3H]cAMP as substrate by scintillation proximity assay. The class given is protein assay. The essentials: as §1
Series [15] in a line: Drug uptake in rat brain at 10 mg/kg, po after 6 hrs. It is filed as ADME, organism-based. Also on record: dose 10 mg/kg, route oral. To be noted: read-out: Drug uptake. Summed up:
as §2

For series [16], the system named is Rattus norvegicus. Description: Antipsychotic activity in po dosed CD rat assessed as inhibition of MK-801 induced hyperactivity relative to control. It is filed as functional. Summed up:
as §4

The nature of series [17]: Efflux ratio of permeability in human Caco2 cells. It is filed as ADME, cell-based. The following applies: Caco-2. A general note: Caco-2 cells form a polarised layer with tight junctions and transporters.
The target in the next series is Phosphodiesterase 3 (Homo sapiens, UniProt Q14432+Q13370). Description: Inhibition of recombinant human PDE3 using [3H]cAMP as substrate by scintillation proximity assay. The class given is protein assay. Summed up: as §1
Series [18] is described as follows: Clearance in human hepatocytes assessed per million of cells. The class given is ADME, cell-based, Hepatocyte. To be noted: read-out: CLH.
Series [19] is filed under the species Rattus norvegicus. Kind of series: Sedative activity in rat assessed as hypolocomotion by spontaneous locomotor activity test. It is filed as organism-based. To be noted: in vivo. The essentials: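 Hypolocomotion assessed in rats by spontaneous locomotor activity test, run to distinguish reversal of MK-801-induced behaviour from compound-induced hypolocomotion; ED₅₀ derived.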

The target in series [20] is cGMP-dependent 3',5'-cyclic phosphodiesterase (Homo sapiens, UniProt O00408). Description: Inhibition of recombinant human PDE2 using [3H]cAMP as substrate by scintillation proximity assay. The essentials: as §1
Sequence of cGMP-dependent 3',5'-cyclic phosphodiesterase (O00408 whole entry): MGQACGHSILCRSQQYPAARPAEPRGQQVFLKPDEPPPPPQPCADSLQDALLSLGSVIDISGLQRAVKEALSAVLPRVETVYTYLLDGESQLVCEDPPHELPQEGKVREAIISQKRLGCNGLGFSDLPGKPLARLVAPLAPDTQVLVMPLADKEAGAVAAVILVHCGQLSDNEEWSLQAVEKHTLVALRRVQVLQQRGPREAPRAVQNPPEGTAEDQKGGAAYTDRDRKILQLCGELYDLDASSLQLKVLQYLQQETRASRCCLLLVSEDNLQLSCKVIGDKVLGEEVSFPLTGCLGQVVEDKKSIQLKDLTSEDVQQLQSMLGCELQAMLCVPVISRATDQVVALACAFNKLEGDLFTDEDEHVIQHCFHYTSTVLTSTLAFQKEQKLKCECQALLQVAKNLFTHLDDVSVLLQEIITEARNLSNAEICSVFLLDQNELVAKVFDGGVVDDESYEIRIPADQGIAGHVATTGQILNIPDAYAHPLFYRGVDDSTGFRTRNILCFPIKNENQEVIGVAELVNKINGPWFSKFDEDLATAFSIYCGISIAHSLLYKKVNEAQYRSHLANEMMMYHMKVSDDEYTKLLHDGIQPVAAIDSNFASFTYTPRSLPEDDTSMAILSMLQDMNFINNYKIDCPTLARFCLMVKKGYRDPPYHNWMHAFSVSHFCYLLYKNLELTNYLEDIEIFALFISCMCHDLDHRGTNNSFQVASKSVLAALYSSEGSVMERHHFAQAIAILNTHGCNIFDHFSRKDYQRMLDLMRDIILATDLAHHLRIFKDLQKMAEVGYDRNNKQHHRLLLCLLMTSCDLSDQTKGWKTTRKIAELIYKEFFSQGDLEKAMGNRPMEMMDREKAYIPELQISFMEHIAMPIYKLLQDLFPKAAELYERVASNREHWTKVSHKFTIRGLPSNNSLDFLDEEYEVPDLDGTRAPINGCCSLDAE
The target of another series is Phosphodiesterase 4 (Homo sapiens, UniProt P27815+Q08499+Q07343+Q08493). Kind of series: Inhibition of recombinant human PDE4 using [3H]cAMP as substrate by scintillation proximity assay. It is filed as protein assay. The essentials: as §1
The next series has as its target Phosphodiesterase 8 (Homo sapiens, UniProt O95263+O60658). Kind of series: Inhibition of recombinant human PDE8 using [3H]cAMP as substrate by scintillation proximity assay. It is filed as protein assay. The essentials: as §1
Series [21] has as its target High affinity cGMP-specific 3',5'-cyclic phosphodiesterase 9A (Homo sapiens, UniProt O76083). Kind of series: Inhibition of recombinant human PDE9 using [3H]cAMP as substrate by scintillation proximity assay. Summed up: as §1
The target of a further series is Phosphodiesterase 7 (Homo sapiens, UniProt Q13946+Q9NP56). Kind of series: Inhibition of recombinant human PDE7 using [3H]cAMP as substrate by scintillation proximity assay. It is filed as protein assay. The essentials: as §1
The next series has as its target Phosphodiesterase 1 (Homo sapiens, UniProt P54750+Q01064+Q14123). Description: Inhibition of recombinant human PDE1 using [3H]cAMP as substrate by scintillation proximity assay. The class given is protein assay. Summed up:
as §1

Series [22] can be described thus: AUC in dog at 2 mg/kg, po. It is filed as ADME, organism-based, Canis lupus familiaris. Set-up: dose 2 mg/kg, route oral. To be noted: plasma.
A short description of series [23]: Clearance in dog hepatocytes assessed per million of cells. It is filed as ADME, cell-based, Canis lupus familiaris, Hepatocyte. The following applies: read-out: CLH.
For series [24], the target named is cGMP-specific 3',5'-cyclic phosphodiesterase (Homo sapiens, UniProt O76074). Description: Inhibition of recombinant human PDE5A using [3H]cAMP as substrate by scintillation proximity assay. The essentials: as §1
The target of series [25] is Dual 3',5'-cyclic-AMP and -GMP phosphodiesterase 11A (Homo sapiens, UniProt Q9HCR9). Description: Inhibition of recombinant human PDE11 using [3H]cAMP as substrate by scintillation proximity assay. The essentials:
as §1

Series [26] in a line: Clearance in rat hepatocytes assessed per million of cells. It is filed as ADME, cell-based, Hepatocyte. The following applies: read-out: CLH.
A short description of series [27]: Plasma protein binding in rat. It is filed as ADME, cell-free. The following applies: read-out: PPB (converted).
Series [28] in a line: Clearance in cebus monkey hepatocytes assessed per million of cells. It is filed as ADME, cell-based, Hepatocyte. To be noted: cebus capucinus, read-out: CLH.

Sequence of Dual 3',5'-cyclic-AMP and -GMP phosphodiesterase 11A (Q9HCR9 whole entry): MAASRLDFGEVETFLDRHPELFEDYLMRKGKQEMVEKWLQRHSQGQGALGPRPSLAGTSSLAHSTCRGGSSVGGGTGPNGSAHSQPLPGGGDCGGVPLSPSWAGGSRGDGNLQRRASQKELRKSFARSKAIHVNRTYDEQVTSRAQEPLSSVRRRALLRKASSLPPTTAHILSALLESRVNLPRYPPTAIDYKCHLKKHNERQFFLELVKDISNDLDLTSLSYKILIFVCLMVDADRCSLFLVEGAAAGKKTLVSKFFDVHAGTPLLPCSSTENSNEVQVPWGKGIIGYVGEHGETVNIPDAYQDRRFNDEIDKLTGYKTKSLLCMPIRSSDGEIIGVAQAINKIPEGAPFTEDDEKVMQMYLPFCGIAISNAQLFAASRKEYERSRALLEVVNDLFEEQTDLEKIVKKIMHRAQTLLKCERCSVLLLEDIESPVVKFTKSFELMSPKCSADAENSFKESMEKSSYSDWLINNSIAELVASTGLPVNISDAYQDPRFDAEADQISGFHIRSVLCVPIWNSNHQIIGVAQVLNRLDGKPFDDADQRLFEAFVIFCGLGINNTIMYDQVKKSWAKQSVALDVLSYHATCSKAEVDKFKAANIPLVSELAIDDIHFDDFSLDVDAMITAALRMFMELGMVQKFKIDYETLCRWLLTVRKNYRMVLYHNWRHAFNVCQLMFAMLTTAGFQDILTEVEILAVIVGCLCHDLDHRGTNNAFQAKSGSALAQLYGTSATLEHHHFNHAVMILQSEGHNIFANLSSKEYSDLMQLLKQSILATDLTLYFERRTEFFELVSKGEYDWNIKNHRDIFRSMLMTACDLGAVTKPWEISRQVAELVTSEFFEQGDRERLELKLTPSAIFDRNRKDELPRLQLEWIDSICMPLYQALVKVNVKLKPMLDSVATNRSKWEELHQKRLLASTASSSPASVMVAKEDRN
Sequence of High affinity cGMP-specific 3',5'-cyclic phosphodiesterase 9A (O76083 whole entry): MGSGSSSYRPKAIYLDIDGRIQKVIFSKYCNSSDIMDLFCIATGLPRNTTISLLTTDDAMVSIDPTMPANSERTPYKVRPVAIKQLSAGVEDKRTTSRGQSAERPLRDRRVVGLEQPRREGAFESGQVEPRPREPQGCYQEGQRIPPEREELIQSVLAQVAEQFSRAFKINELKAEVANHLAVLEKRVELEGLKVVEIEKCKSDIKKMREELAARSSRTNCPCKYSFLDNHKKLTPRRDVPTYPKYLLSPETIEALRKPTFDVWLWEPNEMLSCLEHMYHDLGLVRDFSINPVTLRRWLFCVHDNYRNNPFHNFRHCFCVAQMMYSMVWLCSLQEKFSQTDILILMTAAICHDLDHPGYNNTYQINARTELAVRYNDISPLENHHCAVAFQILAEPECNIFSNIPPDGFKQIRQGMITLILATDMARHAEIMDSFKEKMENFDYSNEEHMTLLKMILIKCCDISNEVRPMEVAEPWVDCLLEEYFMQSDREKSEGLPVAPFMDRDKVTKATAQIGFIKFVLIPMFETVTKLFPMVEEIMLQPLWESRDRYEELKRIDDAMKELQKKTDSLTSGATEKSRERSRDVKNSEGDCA

`Cc1n[nH]c2nc3ccccc3c(N3CCNCC3)c12`: in series [1], the Ki stood at 550 nM.

Regarding `COc1cc(C)c2nc3[nH]nc(C)c3c(N3CCCOCC3)c2c1`, the AUC(0-t) at 6 h in series [2] stood at 11 µM·h. Also, the Ratio Ki in the series listed under Homo sapiens [3], in the series listed under Homo sapiens [4], in the series listed under Homo sapiens [5], in the series listed under Homo sapiens [6], in the series filed under Homo sapiens [7] and in the series filed under Homo sapiens [9] was above 1450 throughout. Further, the Ratio Ki in the series listed under Homo sapiens [10], in the series listed under Homo sapiens [11], in the series listed under Homo sapiens [12] and in the series listed under Homo sapiens [14] was above 1450 each time. Moreover, the inhibition entry in the series on Rattus norvegicus [8] was “Active”. In [1], the Ki is 3.6 nM. Besides, the Kp at 6 h in [13] was found to be 0.3.

`COc1cc(C)c2nc3[nH]nc(C)c3c(NCCC3CCOCC3)c2c1`: the Ki in series [1] worked out at 409 nM.

Consider `COc1cc(C)c2nc3[nH]nc(C)c3c(NCc3ccccn3)c2c1`, for which the values for the Ki (on Phosphodiesterase 6; in series [1]) were 1811 nM and 6 nM, respectively.

Take `COc1cc(C)c2nc3[nH]nc(C)c3c(N3CCOCC3)c2c1`: the Ki in series [1] turned out to be 23 nM.

Take `Cc1n[nH]c2nc3ccc(Cl)cc3c(N3CCNCC3)c12`: in series [1], the inhibitory constant (Ki) amounted to 419 nM.

For `COc1cc(C)c2nc3[nH]nc(C)c3c(N3CCC(C(N)=O)CC3)c2c1`, in [15], the concentration at 6 h is below 10 ng/g. Also, the Ki in series [1] worked out at 3 nM.

On to `COc1cc(C)c2nc3[nH]nc(C)c3c(NCC3CCOCC3)c2c1`, for which the Ki was determined as 697 nM on Phosphodiesterase 6 and 52 nM in [1].

As for `COc1cc(C)c2nc3[nH]nc(C)c3c(N3CCOC(CO)C3)c2c1` (racemic), the concentration at 6 h in [15] was below 10 ng/g. The Ki in series [1] stood at 9.6 nM.

As to `COc1ccc2nc3[nH]nc(C)c3c(N3CCNCC3)c2c1`, in series [1], the Ki amounted to 585 nM.

`Cc1cc(Cl)cc2c(N3CCNCC3)c3c(C)n[nH]c3nc12`: the AUC(0-t) at 6 h in [2] was 0.14 µM·h. Moreover, the Ki in [1] stood at 35 nM.

Consider `COc1cc(C)c2nc3[nH]nc(C)c3c(NC3CCOCC3)c2c1`, for which the ED50 in the series on Rattus norvegicus [16] was 4 mg/kg; in the series listed under Rattus norvegicus [19], 23 mg/kg. For the same molecule, the efflux ratio in series [17] was determined as 0.7. The Ki result was “>= 4793 nM” on Phosphodiesterase 3; 278 nM on Phosphodiesterase 6; at least 4790 nM in series [20]; “>= 4793 nM” at Phosphodiesterase 4; “>= 4793 nM” at Phosphodiesterase 8; at least 4790 nM in [21]. Further, the Ki result is “>= 4793 nM” on Phosphodiesterase 7; “>= 4793 nM” at Phosphodiesterase 1; 12 nM in series [1]; 17300 nM in series [24]; at least 4790 nM in series [25]. The hepatocyte CLint was 1.7 µL/min/1e6 cells in [18], 0.8 µL/min/1e6 cells in [23], 2.9 µL/min/1e6 cells in [26] and 54 µL/min/1e6 cells in series [28]. In [2], the AUC(0-t) at 6 h is 11.8 µM·h. The concentration at 6 h in [15] stood at 1100 ng/g. For the same molecule, the AUC in [22] was 12.5 µM·h. Moreover, the fraction unbound in [27] was 0.07. Further, in series [13], the Kp at 6 h was determined as 0.7.

For `COc1cc(C)c2nc3[nH]nc(C)c3c(N3CCSCC3)c2c1`, the Ki in [1] was 196 nM.

As to `COc1cc(C)c2nc3[nH]nc(C)c3c(NCC3CNCCO3)c2c1` (stereo unspecified), the Ki on Phosphodiesterase 6 was found to be 13882 nM; in [1], 5 nM.

In the case of `COc1cc(C)c2nc3[nH]nc(C)c3c(NCC3CN(C)CCO3)c2c1` (stereo unspecified), in series [1], the Ki was 280 nM.
